From ChEMBL document CHEMBL4396973, “Design and development of a series of borocycles as selective, covalent kallikrein 5 inhibitors” (Bioorg Med Chem Lett, 2019)
Structures can show the parent of a compound that is named as a salt.

What was measured:
Kallikrein-1 [1] = molecular target: T1, Kallikrein-1 (Homo sapiens, UniProt P06870); test: Inhibition of human recombinant N-terminal His-tagged and enterokinase cleavage site-fused KLK1 (19 to 262 residues) expressed in baculovirus infected Sf9 insect cells using R110 labelled GSK3162232A as substrate measured at 30 secs interval for 5 mins by FLINT assay
[2] = Dissociation constant, borocycle pKa of the compound; assay type: physicochemical
Coagulation factor X = Coagulation factor X (Homo sapiens, UniProt P00742); test: Inhibition of recombinant human C-terminal 10-His-tagged factor Xa (L24 to K488 residues) expressed in baculovirus infected Sf21 insect cells using Mca-RPKPVE-Nval-WRK(Dnp)-NH2 as substrate incubated for 40 mins by FLINT assay
Plasma kallikrein = Plasma kallikrein (Homo sapiens, UniProt P03952); test: Inhibition of human C-terminal 6-His-tagged KLKB1 (G20-A638 residues) expressed in mouse NS0 cells using PFR-AMC as substrate incubated for 40 mins by FLINT assay
Kallikrein-7 = Kallikrein-7 (Homo sapiens, UniProt P49862); test: Inhibition of recombinant human C-terminal 10-His-tagged KLK7 (Glu23 to His252 residues) expressed in mouse NS0 cells using 5-FAM-E-A-L-Y-L-V-S-G-C(5-TAMRA) as substrate incubated for 40 mins by FLINT assay
Kallikrein-8 = molecular target: T2, Kallikrein-8 (Homo sapiens, UniProt O60259); test: Inhibition of recombinant human C-terminal 10-His-tagged KLK8 (Gln29 to Gly260 residues) expressed in mouse NS0 cells using BOC-VPR-AMC as substrate incubated for 40 mins by FLINT assay
T2 sequence (O60259 whole entry): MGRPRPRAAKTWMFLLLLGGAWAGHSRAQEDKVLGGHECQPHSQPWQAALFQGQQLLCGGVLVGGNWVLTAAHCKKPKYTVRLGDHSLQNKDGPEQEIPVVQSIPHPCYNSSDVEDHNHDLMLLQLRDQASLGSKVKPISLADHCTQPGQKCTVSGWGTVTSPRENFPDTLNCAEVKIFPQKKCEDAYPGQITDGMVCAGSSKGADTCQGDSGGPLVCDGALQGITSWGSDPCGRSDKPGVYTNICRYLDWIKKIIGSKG

Kallikrein-14 = molecular target: T3, Kallikrein-14 (Homo sapiens, UniProt Q9P0G3); test: Inhibition of recombinant human C-terminal 10-His-tagged KLK14 (Q19 to M248 residues) expressed in mouse NS0 cells using BOC-VPR-AMC as substrate incubated for 40 mins by FLINT assay
T3 sequence (Q9P0G3 whole entry): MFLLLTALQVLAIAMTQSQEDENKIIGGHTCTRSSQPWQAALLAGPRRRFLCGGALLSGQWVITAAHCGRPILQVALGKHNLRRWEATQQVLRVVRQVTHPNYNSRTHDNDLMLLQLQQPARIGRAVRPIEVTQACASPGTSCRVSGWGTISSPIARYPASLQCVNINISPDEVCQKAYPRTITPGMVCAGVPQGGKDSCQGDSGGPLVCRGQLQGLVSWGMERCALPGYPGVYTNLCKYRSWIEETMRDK

[3] = molecular target: T4, Suppressor of tumorigenicity 14 protein (Homo sapiens, UniProt Q9Y5Y6); test: Inhibition of recombinant human N-terminal Met and 6-His-tagged matriptase (G596 to V855 residues) expressed in Escherichia coli using Boc-QAR-AMC as substrate incubated for 40 mins by FLINT assay
T4 sequence (Q9Y5Y6 whole entry): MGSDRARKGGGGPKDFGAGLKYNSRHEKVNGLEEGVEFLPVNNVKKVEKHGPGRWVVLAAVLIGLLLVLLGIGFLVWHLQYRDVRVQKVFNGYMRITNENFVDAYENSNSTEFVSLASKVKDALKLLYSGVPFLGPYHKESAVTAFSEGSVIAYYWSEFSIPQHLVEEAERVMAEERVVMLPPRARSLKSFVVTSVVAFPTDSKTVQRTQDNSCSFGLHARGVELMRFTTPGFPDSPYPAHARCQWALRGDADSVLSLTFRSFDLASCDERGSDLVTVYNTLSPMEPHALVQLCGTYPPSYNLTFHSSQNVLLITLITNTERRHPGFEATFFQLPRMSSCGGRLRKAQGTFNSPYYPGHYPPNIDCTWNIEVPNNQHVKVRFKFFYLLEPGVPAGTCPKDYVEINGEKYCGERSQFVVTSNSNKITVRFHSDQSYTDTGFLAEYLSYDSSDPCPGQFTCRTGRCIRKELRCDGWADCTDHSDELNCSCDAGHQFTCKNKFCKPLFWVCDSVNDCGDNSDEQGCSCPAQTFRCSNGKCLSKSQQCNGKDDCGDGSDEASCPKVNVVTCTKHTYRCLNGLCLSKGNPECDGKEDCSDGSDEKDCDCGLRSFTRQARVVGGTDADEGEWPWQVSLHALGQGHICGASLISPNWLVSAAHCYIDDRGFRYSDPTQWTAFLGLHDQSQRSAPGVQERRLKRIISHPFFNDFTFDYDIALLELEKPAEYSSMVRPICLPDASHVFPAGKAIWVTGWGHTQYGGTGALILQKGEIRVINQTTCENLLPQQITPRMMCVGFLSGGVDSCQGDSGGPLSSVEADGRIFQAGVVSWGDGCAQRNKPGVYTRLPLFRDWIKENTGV

Prothrombin = Prothrombin (Homo sapiens, UniProt P00734); test: Inhibition of human recombinant C-terminal 10-His-tagged thrombin (M1 to E622 residues) expressed in mouse NS0 cells using BOC-VPR-AMC as substrate incubated for 40 mins by FLINT assay
Neutrophil elastase = molecular target: T5, Neutrophil elastase (Homo sapiens, UniProt P08246); test: Inhibition of human neutrophil elastase using MeOSuc-AAPV-AMC as substrate incubated for 40 mins by FLINT assay
T5 sequence (P08246 whole entry): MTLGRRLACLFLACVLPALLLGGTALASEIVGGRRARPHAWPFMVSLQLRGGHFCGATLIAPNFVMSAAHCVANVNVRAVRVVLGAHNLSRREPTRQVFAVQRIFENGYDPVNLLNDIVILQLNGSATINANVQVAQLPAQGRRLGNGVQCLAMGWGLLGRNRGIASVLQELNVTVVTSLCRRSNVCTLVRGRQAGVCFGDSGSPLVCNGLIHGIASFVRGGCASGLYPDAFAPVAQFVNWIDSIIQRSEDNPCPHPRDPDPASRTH

[4] = molecular target: Urokinase-type plasminogen activator (Homo sapiens, UniProt P00749); test: Inhibition of recombinant human C-terminal 10-His-tagged urokinase (M1 to L431 residues) expressed in mouse NS0 cells using Z-GGR-AMC as substrate incubated for 40 mins by FLINT assay
Homo sapiens [5] = species on record: Homo sapiens; test: Selectivity ratio of IC50 for human recombinant N-terminal His-tagged and enterokinase cleavage site-fused KLK1 (19 to 262 residues) expressed in baculovirus infected Sf9 insect cells to IC50 for human recombinant 6His-Q-FLAG-tagged KLK5 expressed in baculovirus infected Sf9 insect cells
Kallikrein-5 [6] = molecular target: T6, Kallikrein-5 (Homo sapiens, UniProt Q9Y337); test: Inhibition of human recombinant 6His-Q-FLAG-tagged KLK5 expressed in baculovirus infected Sf9 insect cells using (Tos-Gly-Pro-Arg)2[R110].2TFA as substrate measured at 30 secs interval for 5 mins using 1 x 10'10M enzyme by FLINT assay
T6 sequence (Q9Y337 whole entry): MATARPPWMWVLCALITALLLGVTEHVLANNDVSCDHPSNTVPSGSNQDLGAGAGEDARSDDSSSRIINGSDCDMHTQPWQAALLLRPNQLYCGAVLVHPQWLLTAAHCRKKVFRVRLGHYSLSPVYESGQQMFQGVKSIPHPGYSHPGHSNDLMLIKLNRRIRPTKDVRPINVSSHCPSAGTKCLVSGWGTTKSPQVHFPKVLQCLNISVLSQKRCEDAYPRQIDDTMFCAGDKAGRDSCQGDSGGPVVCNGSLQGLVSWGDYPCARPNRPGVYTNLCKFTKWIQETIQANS

Homo sapiens [7] = species on record: Homo sapiens; test: Selectivity ratio of IC50 for human C-terminal 6-His-tagged KLKB1 (G20 to A638 residues) expressed in mouse NS0 cells to IC50 for human recombinant 6His-Q-FLAG-tagged KLK5 expressed in baculovirus infected Sf9 insect cells
Kallikrein-5 [8] = molecular target: T6, Kallikrein-5; test: Inhibition of human recombinant 6His-Q-FLAG-tagged KLK5 expressed in baculovirus infected Sf9 insect cells using (Tos-Gly-Pro-Arg)2[R110].2TFA as substrate measured at 30 secs interval for 5 mins by FLINT assay
In short: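 Standard KLK5 assay format. Its theoretical tight-binding limit corresponds to pIC50 8.4.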

[9] = molecular target: Kallikrein-5 (Homo sapiens) (UniProt Q9Y337); test: Covalent reversible inhibition of human recombinant 6His-Q-FLAG-tagged KLK5 expressed in baculovirus infected Sf9 insect cells assessed as dissociation rate constant
In short: (§1)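 Jump-dilution experiment used to follow dissociation from KLK5. The apparent off-rate constant (K-off, per min) and dissociation half-life (T1/2) were derived from it.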

[10] = molecular target: Kallikrein-5 (Homo sapiens) (UniProt Q9Y337); test: Covalent reversible inhibition of human recombinant 6His-Q-FLAG-tagged KLK5 expressed in baculovirus infected Sf9 insect cells assessed as dissociation half life; in short: as §1
Kallikrein-1 [11] = molecular target: T1, Kallikrein-1; test: Inhibition of human recombinant N-terminal His-tagged and enterokinase cleavage site-fused KLK1 (19 to 262 residues) expressed in baculovirus infected Sf9 insect cells at 10 uM using R110 labelled GSK3162232A as substrate measured at 30 secs interval for 5 mins by FLINT assay relative to control
Kallikrein-5 [12] = molecular target: T6, Kallikrein-5; test: Inhibition of human recombinant 6His-Q-FLAG-tagged KLK5 expressed in baculovirus infected Sf9 insect cells using rhodamine-labelled tripeptide as substrate measured at 30 secs interval for 5 mins by FLINT assay

| SMILES | IC50 (Kallikrein-1 [1]) [µM] | pKa [2] | IC50 (Coagulation factor X) [µM] | IC50 (Plasma kallikrein) [µM] | IC50 (Kallikrein-7) [µM] | IC50 (Kallikrein-8) [µM] | IC50 (Kallikrein-14) [µM] | IC50 [3] [µM] | IC50 (Prothrombin) [µM] | IC50 (Neutrophil elastase) [µM] | IC50 [4] [µM] | Ratio IC50 (Homo sapiens [5]) | IC50 (Kallikrein-5 [6]) [µM] | Ratio IC50 (Homo sapiens [7]) | IC50 (Kallikrein-5 [8]) [µM] | Kdiss [9] [s⁻¹] | T1/2 [10] [min] | inhibition (Kallikrein-1 [11]) [%] | IC50 (Kallikrein-5 [12]) [µM] |
| --- | --- | --- | --- | --- | --- | --- | --- | --- | --- | --- | --- | --- | --- | --- | --- | --- | --- | --- | --- |
| N=C(N)c1ccc(C2Cc3ccccc3B(O)O2)cc1OCc1cccnc1 (racemic) | 31.6 | 4.83 | 7.94 | 0.1 | > 100 | 0.398 | 0.794 | 6.31 | 2.51 | 5.01 | 50.1 | > 100 | 0.00398 | 10 | – | – | – | – | – |
| N=C(N)c1ccc(CC2OB(O)c3ccccc32)cc1 (racemic) | 5.01 | – | – | – | – | – | – | – | – | – | – | 30 to 100 | – | – | 0.158 | – | – | – | – |
| N=C(N)c1ccc(CC2OB(O)c3ccccc32)cc1OCc1cccnc1 (racemic) | 316 | 4.8 | > 100 | 0.0794 | > 100 | 0.2 | 2 | 7.94 | 10 | 12.6 | 79.4 | > 100 | 0.00631 | 10 | 0.02 | – | – | – | – |
| N=C(N)c1ccc(C2Cc3ccccc3B(O)O2)cc1 (racemic) | 10 | – | – | – | – | – | – | – | – | – | – | 30 to 100 | – | – | 0.0794 | – | – | – | – |
| N=C(N)c1ccc([C@@H]2Cc3ccc(C(F)(F)F)cc3B(O)O2)cc1OCc1cccnc1 | 2 | – | 3.98 | 0.398 | > 100 | 0.0316 | 0.398 | 2 | 20 | > 100 | > 100 | – | < 0.000794 | – | 0.00501 | 0.00214 | 5 | – | – |
| Cc1ccc2c(c1)C(Cc1ccc(C(=N)N)c(OCc3cccnc3)c1)OB2O (racemic) | > 10 | 4.73 | 31.6 | 0.794 | > 100 | 10 | 25.1 | 25.1 | 6.31 | 25.1 | > 100 | – | 0.00794 | 10 | 0.02 | – | – | 10 | – |
| COc1ccc2c(c1)C(Cc1ccc(C(=N)N)c(OCc3cccnc3)c1)OB2O (racemic) | > 10 | 4.71 | 79.4 | 1.26 | > 100 | 12.6 | 39.8 | 25.1 | 31.6 | > 100 | > 100 | – | 0.0251 | 10 | 0.0398 | – | – | 13 | – |
| N=C(N)c1ccc(CC2OB(O)c3cc(C(F)(F)F)ccc32)cc1OCc1cccnc1 (racemic) | > 10 | 4.51 | 31.6 | 0.2 | > 100 | 2 | 12.6 | 31.6 | 20 | > 100 | > 100 | – | 0.00251 | 10 | 0.0126 | – | – | 24 | – |
| N=C(N)c1ccccc1 [BENZAMIDINE HYDROCHLORIDE] | – | – | – | – | – | – | – | – | – | – | – | – | – | – | – | – | – | – | 501 |
